species on record: Homo sapiens; assay: Selectivity ratio of IC50 for wild-type EGFR (unknown origin) to IC50 for EGFR T790M/L858R double mutant (unknown origin); conditions: not given

| Compound | Ratio IC50 |
| --- | --- |
| C=CC(=O)Nc1cc(Nc2nc(C)cc(-c3cn(C)c4ccc(F)cc34)n2)c(OC)cc1N(C)CCN(C)C | 1.9 |
| CCC/C=C\C(=O)Nc1cc(Nc2nccc(-c3cn(C)c4ccccc34)n2)c(OC)cc1N(C)CCN(C)C | 7.4 |
| CC/C=C\C(=O)Nc1cc(Nc2nc(C)cc(-c3cn(C)c4ccccc34)n2)c(OC)cc1N(C)CCN(C)C | 69.7 |
| CC/C=C\C(=O)Nc1cc(Nc2ncc(C#N)c(-c3cn(C)c4ccccc34)n2)c(OC)cc1N(C)CCN(C)C | 24.2 |
| CCC/C=C\C(=O)Nc1cc(Nc2ncc(C#N)c(-c3cn(C)c4ccccc34)n2)c(OC)cc1N(C)CCN(C)C | 10.2 |
| CCC/C=C\C(=O)Nc1cc(Nc2nccc(-c3cn(C)c4ccc(F)cc34)n2)c(OC)cc1N(C)CCN(C)C | 1.6 |
| C=CC(=O)Nc1cc(Nc2nc(C)cc(-c3cn(C)c4ccccc34)n2)c(OC)cc1N(C)CCN(C)C | 14.5 |
| C=C(Cl)C(=O)Nc1cc(Nc2nccc(-c3cn(C)c4ccccc34)n2)c(OC)cc1N(C)CCN(C)C | 7.8 |
| C=CC(=O)Nc1cc(Nc2nccc(-c3cn(C)c4ccc(F)cc34)n2)c(OC)cc1N(C)CCN(C)C | 124 |
| CC/C=C\C(=O)Nc1cc(Nc2nccc(-c3cn(C)c4ccccc34)n2)c(OC)cc1N(C)CCN(C)C | 7.2 |
| C=CC(=O)Nc1cc(Nc2ncc(C#N)c(-c3cn(C)c4ccccc34)n2)c(OC)cc1N(C)CCN(C)C | 12.4 |
| C=C(F)C(=O)Nc1cc(Nc2nccc(-c3cn(C)c4ccccc34)n2)c(OC)cc1N(C)CCN(C)C | 10.8 |
| C=C(Cl)C(=O)Nc1cc(Nc2nc(C)cc(-c3cn(C)c4ccccc34)n2)c(OC)cc1N(C)CCN(C)C | 8.3 |
| COc1cc(N(C)CCN(C)C)c(NC(=O)C=C(C)C)cc1Nc1nccc(-c2cn(C)c3ccccc23)n1 | 6.1 |

biological target: Epidermal growth factor receptor (Homo sapiens, UniProt P00533); assay: Inhibition of wild-type EGFR (unknown origin) using substrate-biotin by ELISA-based mobility shift assay; conditions: not given
Sequence (P00533 whole entry): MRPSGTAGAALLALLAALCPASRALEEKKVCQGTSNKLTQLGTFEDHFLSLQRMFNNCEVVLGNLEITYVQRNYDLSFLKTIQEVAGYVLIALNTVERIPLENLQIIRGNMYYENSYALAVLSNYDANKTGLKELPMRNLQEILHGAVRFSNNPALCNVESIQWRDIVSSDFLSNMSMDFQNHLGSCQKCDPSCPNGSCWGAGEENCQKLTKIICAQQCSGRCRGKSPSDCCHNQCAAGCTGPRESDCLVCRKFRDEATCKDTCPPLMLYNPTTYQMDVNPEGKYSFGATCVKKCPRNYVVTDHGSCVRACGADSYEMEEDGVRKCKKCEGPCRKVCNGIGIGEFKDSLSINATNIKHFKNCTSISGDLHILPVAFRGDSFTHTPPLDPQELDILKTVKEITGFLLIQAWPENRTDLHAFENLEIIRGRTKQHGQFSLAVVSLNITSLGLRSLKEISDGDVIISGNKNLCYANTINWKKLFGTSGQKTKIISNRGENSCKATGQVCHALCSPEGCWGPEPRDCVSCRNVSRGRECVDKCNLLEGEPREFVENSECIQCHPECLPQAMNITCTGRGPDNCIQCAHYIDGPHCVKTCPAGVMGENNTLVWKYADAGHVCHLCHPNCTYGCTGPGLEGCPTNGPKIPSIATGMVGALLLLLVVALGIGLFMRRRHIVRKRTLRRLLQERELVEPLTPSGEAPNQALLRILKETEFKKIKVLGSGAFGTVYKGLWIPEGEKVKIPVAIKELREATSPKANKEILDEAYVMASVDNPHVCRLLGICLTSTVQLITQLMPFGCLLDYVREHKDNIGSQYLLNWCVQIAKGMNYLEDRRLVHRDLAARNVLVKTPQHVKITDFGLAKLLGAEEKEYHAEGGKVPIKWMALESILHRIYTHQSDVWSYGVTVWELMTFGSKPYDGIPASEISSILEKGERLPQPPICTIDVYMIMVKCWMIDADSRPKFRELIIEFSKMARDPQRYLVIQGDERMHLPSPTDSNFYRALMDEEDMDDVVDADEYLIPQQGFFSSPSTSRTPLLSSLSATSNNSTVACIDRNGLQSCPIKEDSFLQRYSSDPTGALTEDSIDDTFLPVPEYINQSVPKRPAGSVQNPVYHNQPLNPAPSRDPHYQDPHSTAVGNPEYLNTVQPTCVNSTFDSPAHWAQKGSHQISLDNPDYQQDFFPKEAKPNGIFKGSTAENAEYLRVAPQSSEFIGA

| Compound | IC50 [nM] |
| --- | --- |
| C=CC(=O)Nc1cc(Nc2nc(C)cc(-c3cn(C)c4ccc(F)cc34)n2)c(OC)cc1N(C)CCN(C)C | 1090 |
| CCC/C=C\C(=O)Nc1cc(Nc2nccc(-c3cn(C)c4ccccc34)n2)c(OC)cc1N(C)CCN(C)C | 1500 |
| CC/C=C\C(=O)Nc1cc(Nc2nc(C)cc(-c3cn(C)c4ccccc34)n2)c(OC)cc1N(C)CCN(C)C | 1260 |
| CC/C=C\C(=O)Nc1cc(Nc2ncc(C#N)c(-c3cn(C)c4ccccc34)n2)c(OC)cc1N(C)CCN(C)C | 387 |
| CCC/C=C\C(=O)Nc1cc(Nc2ncc(C#N)c(-c3cn(C)c4ccccc34)n2)c(OC)cc1N(C)CCN(C)C | 377 |
| CCC/C=C\C(=O)Nc1cc(Nc2nccc(-c3cn(C)c4ccc(F)cc34)n2)c(OC)cc1N(C)CCN(C)C | 12 |
| C=CC(=O)Nc1cc(Nc2nc(C)cc(-c3cn(C)c4ccccc34)n2)c(OC)cc1N(C)CCN(C)C | 1340 |
| C=C(Cl)C(=O)Nc1cc(Nc2nccc(-c3cn(C)c4ccccc34)n2)c(OC)cc1N(C)CCN(C)C | 257 |
| C=CC(=O)Nc1cc(Nc2nccc(-c3cn(C)c4ccc(F)cc34)n2)c(OC)cc1N(C)CCN(C)C | 8.7 |
| CC/C=C\C(=O)Nc1cc(Nc2nccc(-c3cn(C)c4ccccc34)n2)c(OC)cc1N(C)CCN(C)C | 1280 |
| C=CC(=O)Nc1cc(Nc2ncc(C#N)c(-c3cn(C)c4ccccc34)n2)c(OC)cc1N(C)CCN(C)C | 311 |
| C=C(F)C(=O)Nc1cc(Nc2nccc(-c3cn(C)c4ccccc34)n2)c(OC)cc1N(C)CCN(C)C | 65 |
| C=C(Cl)C(=O)Nc1cc(Nc2nc(C)cc(-c3cn(C)c4ccccc34)n2)c(OC)cc1N(C)CCN(C)C | 83 |
| COc1cc(N(C)CCN(C)C)c(NC(=O)C=C(C)C)cc1Nc1nccc(-c2cn(C)c3ccccc23)n1 | 1280 |

biological target: Epidermal growth factor receptor (Homo sapiens, UniProt P00533, L858R/T790M); assay: Inhibition of EGFR T790M/L858R double mutant (unknown origin) using substrate-biotin by ELISA-based mobility shift assay; conditions: not given
Sequence (P00533 25-1210 T790M/L858R limits assumed): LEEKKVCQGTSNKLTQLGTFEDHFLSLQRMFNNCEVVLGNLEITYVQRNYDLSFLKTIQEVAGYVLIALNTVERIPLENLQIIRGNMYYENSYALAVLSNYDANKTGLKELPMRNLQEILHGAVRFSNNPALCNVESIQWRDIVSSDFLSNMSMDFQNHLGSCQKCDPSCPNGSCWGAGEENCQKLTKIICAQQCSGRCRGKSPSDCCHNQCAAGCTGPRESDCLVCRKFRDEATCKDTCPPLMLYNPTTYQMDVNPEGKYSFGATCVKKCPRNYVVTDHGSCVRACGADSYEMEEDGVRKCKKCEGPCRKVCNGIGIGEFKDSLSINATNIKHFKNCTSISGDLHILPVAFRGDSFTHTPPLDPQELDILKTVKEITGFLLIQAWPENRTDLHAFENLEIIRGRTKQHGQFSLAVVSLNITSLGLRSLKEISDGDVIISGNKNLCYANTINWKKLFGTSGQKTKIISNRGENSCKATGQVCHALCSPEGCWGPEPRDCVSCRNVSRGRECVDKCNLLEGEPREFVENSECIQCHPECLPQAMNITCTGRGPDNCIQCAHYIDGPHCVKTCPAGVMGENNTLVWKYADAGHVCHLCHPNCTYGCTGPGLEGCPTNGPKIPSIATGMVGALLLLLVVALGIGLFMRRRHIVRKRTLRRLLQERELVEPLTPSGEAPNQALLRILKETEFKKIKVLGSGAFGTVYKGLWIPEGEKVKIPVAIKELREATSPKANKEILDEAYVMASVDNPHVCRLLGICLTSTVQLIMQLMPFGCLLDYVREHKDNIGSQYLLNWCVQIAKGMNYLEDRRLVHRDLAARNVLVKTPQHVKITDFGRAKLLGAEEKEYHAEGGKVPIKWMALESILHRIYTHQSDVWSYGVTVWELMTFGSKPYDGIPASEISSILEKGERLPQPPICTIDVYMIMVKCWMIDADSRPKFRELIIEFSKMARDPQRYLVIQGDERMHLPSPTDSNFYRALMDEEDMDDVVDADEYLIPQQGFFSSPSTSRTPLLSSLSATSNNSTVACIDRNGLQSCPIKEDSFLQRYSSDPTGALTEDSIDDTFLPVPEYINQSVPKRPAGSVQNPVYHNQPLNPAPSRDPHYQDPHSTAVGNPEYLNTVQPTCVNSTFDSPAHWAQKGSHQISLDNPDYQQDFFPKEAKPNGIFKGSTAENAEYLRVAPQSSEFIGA

| Compound | IC50 [nM] |
| --- | --- |
| C=CC(=O)Nc1cc(Nc2nc(C)cc(-c3cn(C)c4ccc(F)cc34)n2)c(OC)cc1N(C)CCN(C)C | 591 |
| CCC/C=C\C(=O)Nc1cc(Nc2nccc(-c3cn(C)c4ccccc34)n2)c(OC)cc1N(C)CCN(C)C | 203 |
| CC/C=C\C(=O)Nc1cc(Nc2nc(C)cc(-c3cn(C)c4ccccc34)n2)c(OC)cc1N(C)CCN(C)C | 18 |
| CC/C=C\C(=O)Nc1cc(Nc2ncc(C#N)c(-c3cn(C)c4ccccc34)n2)c(OC)cc1N(C)CCN(C)C | 16 |
| CCC/C=C\C(=O)Nc1cc(Nc2ncc(C#N)c(-c3cn(C)c4ccccc34)n2)c(OC)cc1N(C)CCN(C)C | 37 |
| CCC/C=C\C(=O)Nc1cc(Nc2nccc(-c3cn(C)c4ccc(F)cc34)n2)c(OC)cc1N(C)CCN(C)C | 7.5 |
| C=CC(=O)Nc1cc(Nc2nc(C)cc(-c3cn(C)c4ccccc34)n2)c(OC)cc1N(C)CCN(C)C | 93 |
| C=C(Cl)C(=O)Nc1cc(Nc2nccc(-c3cn(C)c4ccccc34)n2)c(OC)cc1N(C)CCN(C)C | 33 |
| C=CC(=O)Nc1cc(Nc2nccc(-c3cn(C)c4ccc(F)cc34)n2)c(OC)cc1N(C)CCN(C)C | 0.07 |
| CC/C=C\C(=O)Nc1cc(Nc2nccc(-c3cn(C)c4ccccc34)n2)c(OC)cc1N(C)CCN(C)C | 177 |
| C=CC(=O)Nc1cc(Nc2ncc(C#N)c(-c3cn(C)c4ccccc34)n2)c(OC)cc1N(C)CCN(C)C | 25 |
| C=C(F)C(=O)Nc1cc(Nc2nccc(-c3cn(C)c4ccccc34)n2)c(OC)cc1N(C)CCN(C)C | 6 |
| C=C(Cl)C(=O)Nc1cc(Nc2nc(C)cc(-c3cn(C)c4ccccc34)n2)c(OC)cc1N(C)CCN(C)C | 10 |
| COc1cc(N(C)CCN(C)C)c(NC(=O)C=C(C)C)cc1Nc1nccc(-c2cn(C)c3ccccc23)n1 | 209 |

tested on: A549; assay: Antiproliferative activity against human A549 cells after 72 hrs by MTT assay; assay type: functional, cell-based; conditions: A549, 72 h
Method in brief: (§1)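 MTT assay; cells grown as monolayers in DMEM or RPMI1640 with 10% FBS at 37 °C, 5% CO2 for 24 h, then compound added for 72 h. MTT at 5 μg/mL for 4 h at 37 °C, formazan dissolved in DMSO, absorbance read at 492 nm with 630 nm reference. Each compound tested three times per line; IC50 from averaged determinations.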

| Compound | IC50 [nM] |
| --- | --- |
| C=CC(=O)Nc1cc(Nc2nc(C)cc(-c3cn(C)c4ccc(F)cc34)n2)c(OC)cc1N(C)CCN(C)C | 1490 |
| CCC/C=C\C(=O)Nc1cc(Nc2nccc(-c3cn(C)c4ccccc34)n2)c(OC)cc1N(C)CCN(C)C | 808 |
| CC/C=C\C(=O)Nc1cc(Nc2nc(C)cc(-c3cn(C)c4ccccc34)n2)c(OC)cc1N(C)CCN(C)C | 1080 |
| CC/C=C\C(=O)Nc1cc(Nc2ncc(C#N)c(-c3cn(C)c4ccccc34)n2)c(OC)cc1N(C)CCN(C)C | 162 |
| CCC/C=C\C(=O)Nc1cc(Nc2ncc(C#N)c(-c3cn(C)c4ccccc34)n2)c(OC)cc1N(C)CCN(C)C | 166 |
| CCC/C=C\C(=O)Nc1cc(Nc2nccc(-c3cn(C)c4ccc(F)cc34)n2)c(OC)cc1N(C)CCN(C)C | 1030 |
| C=CC(=O)Nc1cc(Nc2nc(C)cc(-c3cn(C)c4ccccc34)n2)c(OC)cc1N(C)CCN(C)C | 2910 |
| C=C(Cl)C(=O)Nc1cc(Nc2nccc(-c3cn(C)c4ccccc34)n2)c(OC)cc1N(C)CCN(C)C | 7520 |
| C=CC(=O)Nc1cc(Nc2nccc(-c3cn(C)c4ccc(F)cc34)n2)c(OC)cc1N(C)CCN(C)C | 329 |
| CC/C=C\C(=O)Nc1cc(Nc2nccc(-c3cn(C)c4ccccc34)n2)c(OC)cc1N(C)CCN(C)C | 1530 |
| C=CC(=O)Nc1cc(Nc2ncc(C#N)c(-c3cn(C)c4ccccc34)n2)c(OC)cc1N(C)CCN(C)C | 308 |
| C=C(F)C(=O)Nc1cc(Nc2nccc(-c3cn(C)c4ccccc34)n2)c(OC)cc1N(C)CCN(C)C | 2460 |
| C=C(Cl)C(=O)Nc1cc(Nc2nc(C)cc(-c3cn(C)c4ccccc34)n2)c(OC)cc1N(C)CCN(C)C | 1730 |
| COc1cc(N(C)CCN(C)C)c(NC(=O)C=C(C)C)cc1Nc1nccc(-c2cn(C)c3ccccc23)n1 | 4100 |

tested on: HepG2; assay: Antiproliferative activity against human HepG2 cells after 72 hrs by MTT assay; assay type: functional, cell-based; conditions: HepG2, 72 h
Method in brief: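 MTT assay; cells grown as monolayers in DMEM or RPMI1640 with 10% FBS at 37 °C, 5% CO2 for 24 h, then compound added for 72 h. Each compound tested three times per line; IC50 from averaged determinations.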

| Compound | IC50 [nM] |
| --- | --- |
| C=CC(=O)Nc1cc(Nc2nc(C)cc(-c3cn(C)c4ccc(F)cc34)n2)c(OC)cc1N(C)CCN(C)C | 4280 |
| CCC/C=C\C(=O)Nc1cc(Nc2nccc(-c3cn(C)c4ccccc34)n2)c(OC)cc1N(C)CCN(C)C | 431 |
| CC/C=C\C(=O)Nc1cc(Nc2nc(C)cc(-c3cn(C)c4ccccc34)n2)c(OC)cc1N(C)CCN(C)C | 2050 |
| CC/C=C\C(=O)Nc1cc(Nc2ncc(C#N)c(-c3cn(C)c4ccccc34)n2)c(OC)cc1N(C)CCN(C)C | 1360 |
| CCC/C=C\C(=O)Nc1cc(Nc2ncc(C#N)c(-c3cn(C)c4ccccc34)n2)c(OC)cc1N(C)CCN(C)C | 1680 |
| CCC/C=C\C(=O)Nc1cc(Nc2nccc(-c3cn(C)c4ccc(F)cc34)n2)c(OC)cc1N(C)CCN(C)C | 3400 |
| C=CC(=O)Nc1cc(Nc2nc(C)cc(-c3cn(C)c4ccccc34)n2)c(OC)cc1N(C)CCN(C)C | 12600 |
| C=C(Cl)C(=O)Nc1cc(Nc2nccc(-c3cn(C)c4ccccc34)n2)c(OC)cc1N(C)CCN(C)C | 1390 |
| C=CC(=O)Nc1cc(Nc2nccc(-c3cn(C)c4ccc(F)cc34)n2)c(OC)cc1N(C)CCN(C)C | 429 |
| CC/C=C\C(=O)Nc1cc(Nc2nccc(-c3cn(C)c4ccccc34)n2)c(OC)cc1N(C)CCN(C)C | 6670 |
| C=CC(=O)Nc1cc(Nc2ncc(C#N)c(-c3cn(C)c4ccccc34)n2)c(OC)cc1N(C)CCN(C)C | 768 |
| C=C(F)C(=O)Nc1cc(Nc2nccc(-c3cn(C)c4ccccc34)n2)c(OC)cc1N(C)CCN(C)C | 3790 |
| C=C(Cl)C(=O)Nc1cc(Nc2nc(C)cc(-c3cn(C)c4ccccc34)n2)c(OC)cc1N(C)CCN(C)C | 3640 |
| COc1cc(N(C)CCN(C)C)c(NC(=O)C=C(C)C)cc1Nc1nccc(-c2cn(C)c3ccccc23)n1 | 5660 |

tested on: NCI-H1975; assay: Antiproliferative activity against human NCI-H1975 cells after 72 hrs by MTT assay; assay type: functional, cell-based; conditions: NCI-H1975, 72 h; method in brief: as §1

| Compound | IC50 [nM] |
| --- | --- |
| C=CC(=O)Nc1cc(Nc2nc(C)cc(-c3cn(C)c4ccc(F)cc34)n2)c(OC)cc1N(C)CCN(C)C | 3830 |
| CCC/C=C\C(=O)Nc1cc(Nc2nccc(-c3cn(C)c4ccccc34)n2)c(OC)cc1N(C)CCN(C)C | 1220 |
| CC/C=C\C(=O)Nc1cc(Nc2nc(C)cc(-c3cn(C)c4ccccc34)n2)c(OC)cc1N(C)CCN(C)C | 1990 |
| CC/C=C\C(=O)Nc1cc(Nc2ncc(C#N)c(-c3cn(C)c4ccccc34)n2)c(OC)cc1N(C)CCN(C)C | 1150 |
| CCC/C=C\C(=O)Nc1cc(Nc2ncc(C#N)c(-c3cn(C)c4ccccc34)n2)c(OC)cc1N(C)CCN(C)C | 823 |
| CCC/C=C\C(=O)Nc1cc(Nc2nccc(-c3cn(C)c4ccc(F)cc34)n2)c(OC)cc1N(C)CCN(C)C | 2730 |
| C=CC(=O)Nc1cc(Nc2nc(C)cc(-c3cn(C)c4ccccc34)n2)c(OC)cc1N(C)CCN(C)C | 4810 |
| C=C(Cl)C(=O)Nc1cc(Nc2nccc(-c3cn(C)c4ccccc34)n2)c(OC)cc1N(C)CCN(C)C | 1290 |
| C=CC(=O)Nc1cc(Nc2nccc(-c3cn(C)c4ccc(F)cc34)n2)c(OC)cc1N(C)CCN(C)C | 254 |
| CC/C=C\C(=O)Nc1cc(Nc2nccc(-c3cn(C)c4ccccc34)n2)c(OC)cc1N(C)CCN(C)C | 3860 |
| C=CC(=O)Nc1cc(Nc2ncc(C#N)c(-c3cn(C)c4ccccc34)n2)c(OC)cc1N(C)CCN(C)C | 1190 |
| C=C(F)C(=O)Nc1cc(Nc2nccc(-c3cn(C)c4ccccc34)n2)c(OC)cc1N(C)CCN(C)C | 4230 |
| C=C(Cl)C(=O)Nc1cc(Nc2nc(C)cc(-c3cn(C)c4ccccc34)n2)c(OC)cc1N(C)CCN(C)C | 2230 |
| COc1cc(N(C)CCN(C)C)c(NC(=O)C=C(C)C)cc1Nc1nccc(-c2cn(C)c3ccccc23)n1 | 5610 |

Source: ChEMBL document CHEMBL4411272, “Design, synthesis and biological evaluation of AZD9291 derivatives as selective and potent EGFRL858R/T790M inhibitors” (Eur J Med Chem, 2019)
